Screening results from PubChem BioAssay.
This is a sample that favours compounds with a hit; in the whole collection about 2.3% have one here.
TRPC4 PAM: allosteric potentiators of mouse TRPC4 channel; Q9QUQ5; HEK293 TRPC4beta/mu-opioid, DAMGO EC20, Fluo-4 Ca2+ flux; stronger effect = higher value; B-score at 10 µM; 0.42% of 310,000 active;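 active means B-score of calcium response area above 5 SD of library B-scores, with initial fluorescence ratio within 5 SD of library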;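 further: B-score of integrated fluorescence ratio over time as area under calcium response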
Target sequence (Q9QUQ5 whole entry, looked up): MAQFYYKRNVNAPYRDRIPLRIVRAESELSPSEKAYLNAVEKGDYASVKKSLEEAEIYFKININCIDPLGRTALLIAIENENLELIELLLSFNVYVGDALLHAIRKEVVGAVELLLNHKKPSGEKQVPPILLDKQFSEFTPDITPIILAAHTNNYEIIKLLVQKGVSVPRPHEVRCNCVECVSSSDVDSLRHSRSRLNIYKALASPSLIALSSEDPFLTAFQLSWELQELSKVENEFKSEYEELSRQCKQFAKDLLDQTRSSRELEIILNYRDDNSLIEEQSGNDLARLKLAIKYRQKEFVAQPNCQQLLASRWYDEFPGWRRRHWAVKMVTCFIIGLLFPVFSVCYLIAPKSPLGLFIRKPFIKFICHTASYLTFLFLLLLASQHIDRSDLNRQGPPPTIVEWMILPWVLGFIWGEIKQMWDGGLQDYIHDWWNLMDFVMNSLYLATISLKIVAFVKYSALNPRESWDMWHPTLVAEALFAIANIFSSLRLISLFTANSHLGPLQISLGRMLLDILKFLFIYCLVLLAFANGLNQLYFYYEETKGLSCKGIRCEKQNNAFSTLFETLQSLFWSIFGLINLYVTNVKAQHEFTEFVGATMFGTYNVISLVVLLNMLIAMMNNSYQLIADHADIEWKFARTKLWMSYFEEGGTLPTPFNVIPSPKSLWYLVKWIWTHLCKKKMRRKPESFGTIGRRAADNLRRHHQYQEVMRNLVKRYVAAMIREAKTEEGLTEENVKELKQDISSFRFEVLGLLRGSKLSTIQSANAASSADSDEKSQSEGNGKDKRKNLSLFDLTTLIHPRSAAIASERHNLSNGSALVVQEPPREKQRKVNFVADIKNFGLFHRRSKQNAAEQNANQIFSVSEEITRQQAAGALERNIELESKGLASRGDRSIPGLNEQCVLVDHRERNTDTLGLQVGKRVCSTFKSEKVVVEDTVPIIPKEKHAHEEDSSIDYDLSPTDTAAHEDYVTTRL
TRPC4 inh: TRPC4 (mouse) channel inhibition. AID 2247. B-score at 10 µM. Q9QUQ5. HEK293 TRPC4beta/mu-opioid, DAMGO-evoked Fluo4 calcium flux; stronger effect = lower value. 0.39% of 300,000 active;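 active means B-score over 3 SD under the library average, no early fluorescence shift, positive overall ratio signal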
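Assay system – HEK293 line stably carrying TRPC4beta and mu-opioid receptor · Doses – single dose · Detection – Fluo4 calcium-dye fluorescence, kinetic read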
TRPC4 act: activators of mouse TRPC4 channel; Q9QUQ5; HEK293 TRPC4beta/mu-opioid, Fluo4 calcium fluorescence; stronger effect = higher value; B-score at 10 µM; 0.49% of 310,000 active; AID 2237;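 active means B-score above 5 SD of library B-scores, and initial fluorescence ratio not above library mean plus 5 SD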;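 further: positive B-score marks a calcium rise read as TRPC4 activation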
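Material: TRPC4beta and mu-opioid receptor HEK293 stable cells | Incubation: 45 min room-temperature Fluo4 loading, 110 s read | Detection: Kinetic Fluo4 calcium fluorescence | Measure: Integrated baseline-normalised fluorescence ratio, converted to per-well B score | Benchmarks: Low control buffer alone, high control maximal DAMGO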
TRPC6 inh: inhibitors of mouse TRPC6 channel; HEK293-TRPC6, membrane potential dye, ACh-evoked depolarization; stronger effect = lower value; Q61143; 1.1% of 310,000 active; B-score at 10 µM;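 active means B-score under library mean minus 3 SD, initial fluorescence not abnormally high, positive integrated signal ratio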;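 further: B-score derived from integrated fluorescence ratio over the kinetic read; more negative B-score means stronger inhibition of depolarization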
TRPC6 act: activators of mouse TRPC6 channel; HEK293-TRPC6 membrane potential dye fluorescence; stronger effect = higher value; B-score at 10 µM; 0.13% of 310,000 active; AID 2550;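 active means B-score of the integrated fluorescence ratio above library mean plus 3 SD, and starting fluorescence ratio within library mean plus 5 SD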;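 further: higher score means more depolarization so channel activation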
TRPC4 spec 2: mouse TRPC4 off-target activity of TRPC6 inhibitors, second screen | inhibition, % at 10 µM | HEK293 TRPC4/MOR, membrane potential dye fluorescence; channel activated by saturating DAMGO dose | shares compounds with TRPC6 inh | 42% of 920 active;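 active means compounds whose fluorescence signal differed from control wells by over 3 SD, either direction, in both duplicate plates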
TRPC4 spec: mouse TRPC4 off-target activity of TRPC6 inhibitors; shares compounds with TRPC6 inh; HEK293 TRPC4/mu-opioid, membrane potential fluorescence; activity change, negative = inhibition, % at 10 µM; 61% of 920 active;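 active means rise or fall in signal beyond 3 SD of buffer-only wells in both replicate plates, either sign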;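 further: integrated kinetic ratio of fluorescence range over baseline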
HEK293 MPD ctr 2-1: parental HEK293 nonspecific activity of TRPC6 inhibitors, second screen; shares compounds with TRPC6 inh; parental HEK293 membrane potential dye fluorescence; maximal acetylcholine challenge after compound addition; signal change vs control, % at 10 µM; 31% of 920 active;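 active means membrane potential signal moving either way by over 3 SD of the maximum-effect control, in both duplicate plates, meaning non-specific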
HEK293 MPD ctr-1: parental HEK293 nonspecific activity of TRPC6 inhibitors | shares compounds with TRPC6 inh | parental HEK293 membrane potential dye fluorescence | membrane potential signal change, % at 10 µM | 60% of 920 active;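 active means membrane potential signal shifting up or down by more than 3 SD of buffer-only wells, on both duplicate plates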
HEK293 MPD ctr-2: parental HEK293 nonspecific activity of TRPC6 modulators; shares compounds with TRPC6 inh; membrane potential dye fluorescence; membrane potential signal change, % at 10 µM; 51% of 2,400 active; AID 488924;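 active means membrane potential signal moves up or down beyond 5 SD from buffer-only wells, on both duplicate plates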
HEK293 MPD ctr 2-2: parental HEK293 nonspecific activity of TRPC6 modulators, second screen. inhibition, % at 10 µM. 14% of 2,400 active. membrane potential dye fluorescence; after compound, maximal acetylcholine stimulation. AID 488926. shares compounds with TRPC6 inh;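 active means membrane potential signal drops by more than 5 SD from the mean control signal, in both duplicate plates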;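 further: plate controls were acetylcholine ECmax control wells for no effect and buffer only wells for full effect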
TRPC4/MOR mod: mouse TRPC4 off-target activity of TRPC6 modulators | shares compounds with TRPC6 inh | HEK293 TRPC4/mu-opioid, membrane potential fluorescence | percent change from control (negative = decrease, positive = increase), % at 10 µM | 69% of 2,400 active;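 active means membrane potential signal moved up or down beyond 5 SD of buffer control wells, in both duplicate plates, actives on both sides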;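 further: plate controls were assay buffer wells for no effect and DAMGO maximal-effect wells for full effect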
TRPC4/MOR inh 2: second selectivity test of TRPC6 modulators against mouse TRPC4; shares compounds with TRPC6 inh; HEK293 TRPC4/mu-opioid, membrane potential dye fluorescence; stimulated with maximal-effect DAMGO; inhibition, % at 10 µM; 55% of 2,400 active;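 active means drop in membrane potential signal beyond 5 SD of the control wells in both duplicate plates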;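 further: TRPC4 counter screen for TRPC6 hits run under conditions tuned for TRPC6 not TRPC4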
TRPC6 inh conf: mouse TRPC6 inhibitor confirmation. HEK293-TRPC6, membrane potential dye, ACh-evoked depolarization. inhibition, % at 10 µM. 43% of 3,300 active. shares compounds with TRPC6 inh. AID 488960;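 active means fluorescence ratio falls more than 5 SD below the full-stimulation control mean, in both duplicate runs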;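 further: integrated fluorescence ratio of peak minus minimum over baseline after agonist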
TRPC6 act conf: confirmation of mouse TRPC6 activators; shares compounds with TRPC6 inh; HEK293-TRPC6 membrane potential dye fluorescence, FDSS; activation, % at 10 µM; 11% of 2,800 active; AID 488961;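 active means ratio signal rise beyond 5 SD above unstimulated control wells' mean, seen in both duplicate runs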;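 further: plate controls were buffer EC0 wells for no effect and acetylcholine ECmax response for full effect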
* = called active by the depositor; i = inactive; · = no result given; + = active, no number.

SMILES | TRPC4 PAM | TRPC4 inh | TRPC4 act | TRPC6 inh | TRPC6 act | HEK293 MPD ctr-2 | HEK293 MPD ctr 2-2 | TRPC4/MOR mod | TRPC4/MOR inh 2 | TRPC6 inh conf | TRPC6 act conf | others
CCOC(=O)c1nc2cc3n(c(CC(C)C)c-2c1C)CC(C)=C3C | i | i | i | -6.4* | i | -87%* | 69%* | -20%* | 54%* | 49%* | i
Cc1ccn2c(Nc3ccc4c(c3)OCO4)c(-c3ccc(O)cc3)nc2c1 | i | i | i | -7.1* | i | · | · | · | · | i | i | TRPC4 spec 2=i;TRPC4 spec=-14%*;HEK293 MPD ctr 2-1=i;HEK293 MPD ctr-1=-154%*
COc1ccc(NC(=O)CN2CCN(c3nc(-c4ccc(F)cc4)cs3)CC2)c(OC)c1 | i | i | i | i | i | · | · | · | · | · | ·
Cc1cc(C)c2nc(C)cc(Nc3ccc(C(=O)N4CCOCC4)cc3)c2c1 | i | i | i | -6.9* | i | · | · | · | · | 70%* | i | TRPC4 spec 2=i;TRPC4 spec=-16%*;HEK293 MPD ctr 2-1=i;HEK293 MPD ctr-1=-272%*
CCN(CC)CC(=O)N1c2ccccc2Sc2ccccc21 | i | i | i | i | i | · | · | · | · | · | ·
Oc1ccccc1/C=N/Nc1cc(N2CCCC2)nc(N2CCCC2)n1 | i | i | i | -5.2* | i | i | i | 16%* | i | i | ·
CCOCCCn1c(=NC(=O)c2ccco2)c(C(=O)OCC)cc2c(=O)n3cccc(C)c3nc21 | i | i | i | i | i | · | · | · | · | · | ·
Cc1cccc(N(CC(=O)NC2CCCCC2)C(=O)c2c(C)noc2C)c1 | i | i | i | -6* | i | 118%* | i | 24%* | 30%* | i | ·
COc1ccccc1CNCc1ccc(OC)c2ccccc12 | i | -7* | i | -6.2* | i | 265%* | i | 64%* | 70%* | 52%* | ·
COc1ccccc1N1CCN(C/C=C/c2ccc(N(C)C)cc2)CC1 | i | i | i | -7.5* | i | · | · | · | · | i | i | TRPC4 spec 2=68%*;TRPC4 spec=-10%*;HEK293 MPD ctr 2-1=i;HEK293 MPD ctr-1=-247%*
Cc1ccc(CNC(=O)C2CCCN(S(=O)(=O)c3c(C)noc3/C=C/N(C)C)C2)cc1 (stereo not drawn) | i | i | i | i | i | · | · | · | · | · | ·
Cc1cc(C)n(Cc2ccc(NC(=O)c3ccc(COc4ccccc4Br)cc3)cc2)n1 | i | i | i | i | i | · | · | · | · | · | ·
O=C(O)CN1C(=O)C2(OCCO2)c2cc(Br)ccc21 | i | i | i | i | i | · | · | · | · | · | ·
CCN(CC)CCNC(=O)c1ccc(NC(=O)c2ccc3c(c2)CCC3)cc1 | i | i | i | -9.5* | 12* | 217%* | i | 29%* | i | 69%* | 160%*
CCOC(=O)c1[nH]c(C)c(C(=O)N2CCN(c3ccccc3OC)CC2)c1C | i | i | i | i | i | · | · | · | · | · | ·
O=c1oc2ccccc2c(N2CCCCC2)c1CN1CCCC1 | i | i | i | i | i | · | · | · | · | · | ·
O=C(Cn1cnc2ccccc2c1=O)c1ccc(OC(F)F)cc1 | i | i | i | i | i | · | · | · | · | · | ·
Cn1c(=O)c2c(nc(SCCN3CCOCC3)n2Cc2ccc(F)cc2)n(C)c1=O | i | i | i | i | i | · | · | · | · | · | ·
Cc1ccc(CNc2ccc3c(c2)nc(C)n3C)cc1 | i | i | i | -8.1* | i | · | · | · | · | 66%* | i | TRPC4 spec 2=50%*;TRPC4 spec=-15%*;HEK293 MPD ctr 2-1=i;HEK293 MPD ctr-1=-176%*
O=C(Nc1ccccc1)Nc1ncc([N+](=O)[O-])s1 | i | i | i | -7.4* | i | · | · | · | · | 96%* | · | TRPC4 spec 2=54%*;TRPC4 spec=43%*;HEK293 MPD ctr 2-1=i;HEK293 MPD ctr-1=21%*
CC1(C)Oc2ccc(C(=O)NN)cc2NC1=O | i | i | i | i | i | · | · | · | · | · | ·
Fc1cccc(NCc2cn3ccccc3n2)c1 | i | i | i | -5.5* | i | i | i | i | i | i | i
CC(C)C(NC(=O)/C=C/c1ccc(F)cc1)C(C)C | i | i | i | -6.9* | i | · | · | · | · | i | i | TRPC4 spec 2=i;TRPC4 spec=i;HEK293 MPD ctr 2-1=i;HEK293 MPD ctr-1=i
Cc1cc(NC(=O)CSc2nnc(N)s2)c([N+](=O)[O-])cc1C | i | i | i | i | i | · | · | · | · | · | ·
CCOC(=O)C1CCN(Cc2cnc(Oc3ccc(C(C)(C)C)cc3)s2)CC1 | i | i | i | -6.5* | 12* | i | i | 8.5%* | i | 52%* | 83%*
CCCCNC(=O)c1cc2c(=O)n3cccc(C)c3nc2n(Cc2ccncc2)c1=N | i | i | i | -6.7* | i | · | · | · | · | i | i | TRPC4 spec 2=i;TRPC4 spec=-20%*;HEK293 MPD ctr 2-1=i;HEK293 MPD ctr-1=-341%*
